Reference: ChEMBL document CHEMBL1938268, “Synthesis, characterization and in vitro biological evaluation of some novel diarylsulfonylureas as potential cytotoxic and antimicrobial agents” (Bioorg Med Chem Lett, 2012)
Values after ≈ are worked out from the molar mass of the structure shown.

Key:
Candida albicans = assay: Antifungal activity against Candida albicans NCIM 3102 after 48 hrs by agar well diffusion assay; format: functional; conditions: NCIM 3102, 48 h
In short: (§1)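 Fungal spore suspensions in sterile distilled water set to final 10⁶ CFU/mL; 0.1 mL spread on Potato-Dextrose-Agar. NCCLS agar well diffusion with NCIM standard strains: 6 mm wells given 0.1 mL compound diluted in 1% DMSO, final 16 to 512 µg/mL. Triplicate plates held 48 h at 28 0.2 °C. MIC is lowest concentration fully inhibiting growth.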

Aspergillus oryzae = assay: Antifungal activity against Aspergillus oryzae NCIM 643 after 48 hrs by agar well diffusion assay; format: functional; conditions: NCIM 643, 48 h; in short: as §1
Staphylococcus aureus = assay: Antibacterial activity against Staphylococcus aureus NCIM 2079 after 24 hrs by agar well diffusion assay; format: functional; conditions: NCIM 2079, 24 h
In short: (§2)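 Agar well diffusion per NCCLS; NCIM standard strains. Nutrient agar seeded with 0.1 mL bacterial suspension in sterile 0.85% saline at 10⁵ CFU/mL. Plates in triplicate, 37 0.5 °C, 24 h. MIC taken as lowest concentration giving complete growth inhibition.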

Bacillus subtilis = assay: Antibacterial activity against Bacillus subtilis NCIM 2063 after 24 hrs by agar well diffusion assay; format: functional; conditions: NCIM 2063, 24 h; in short: as §2
Pseudomonas aeruginosa = assay: Antibacterial activity against Pseudomonas aeruginosa NCIM 2036 after 24 hrs by agar well diffusion assay; format: functional; conditions: NCIM 2036, 24 h; in short: as §2
Aspergillus niger = assay: Antifungal activity against Aspergillus niger NCIM 548 after 48 hrs by agar well diffusion assay; format: functional; conditions: NCIM 548, 48 h; in short: as §1
Penicillium chrysogenum = assay: Antifungal activity against Penicillium chrysogenum NCIM 738 after 48 hrs by agar well diffusion assay; format: functional; conditions: NCIM 738, 48 h; in short: as §1
Proteus vulgaris = assay: Antibacterial activity against Proteus vulgaris NCIM 2813 after 24 hrs by agar well diffusion assay; format: functional; conditions: NCIM 2813, 24 h; in short: as §2
Bacillus pumilus = assay: Antibacterial activity against Bacillus pumilus NCIM 2327 after 24 hrs by agar well diffusion assay; conditions: NCIM 2327, 24 h
Escherichia coli = assay: Antibacterial activity against Escherichia coli NCIM 2065 after 24 hrs by agar well diffusion assay; format: functional; conditions: NCIM 2065, 24 h; in short: as §2
[1] = Toxicity against Brine shrimp nauplii after 24 hrs; format: organism-based; conditions: artemia salina, in vivo; read-out: ED50
In short: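 Artemia salina nauplii hatched 38 h in sterile brine (sea salt 38 g/L, pH 8.5) under aeration; 10 nauplii per vial exposed to graded compound concentrations in 5 mL final volume, 37 °C, 24 h under incandescent light. Survivors counted; percent lethality versus vehicle-treated controls; ED50 from probit analysis; podophyllotoxin positive control.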

Micrococcus luteus = assay: Antibacterial activity against Micrococcus luteus NCIM 2155 after 24 hrs by agar well diffusion assay; format: functional; conditions: NCIM 2155, 24 h; in short: as §2
Klebsiella pneumoniae = assay: Antibacterial activity against Klebsiella pneumoniae NCIM 5082 after 24 hrs by agar well diffusion assay; format: functional; conditions: NCIM 5082, 24 h; in short: as §2

SMILES	MIC (Candida albicans) [µg/mL]	MIC (Aspergillus oryzae) [µg/mL]	MIC (Staphylococcus aureus) [µg/mL]	MIC (Bacillus subtilis) [µg/mL]	MIC (Pseudomonas aeruginosa) [µg/mL]	MIC (Aspergillus niger) [µg/mL]	MIC (Penicillium chrysogenum) [µg/mL]	MIC (Proteus vulgaris) [µg/mL]	MIC (Bacillus pumilus) [µg/mL]	MIC (Escherichia coli) [µg/mL]	LC50 at 24 h [1] [µg/mL]	MIC (Micrococcus luteus) [µg/mL]	MIC (Klebsiella pneumoniae) [µg/mL]
Cc1ccc(S(=O)(=O)NC(=O)Nc2ccccc2C(=O)/C=C/c2ccccc2)cc1	512 (≈ 1220 µM)	512 (≈ 1220 µM)	512 (≈ 1220 µM)	512 (≈ 1220 µM)	512 (≈ 1220 µM)	512 (≈ 1220 µM)	512 (≈ 1220 µM)	512 (≈ 1220 µM)	512 (≈ 1220 µM)	512 (≈ 1220 µM)	25 (≈ 59.5 µM)	512 (≈ 1220 µM)	512 (≈ 1220 µM)
Cc1ccc(/C=C/C(=O)c2ccccc2NC(=O)NS(=O)(=O)c2ccc(C)cc2)cc1	256 (≈ 589 µM)	256 (≈ 589 µM)	128 (≈ 295 µM)	256 (≈ 589 µM)	256 (≈ 589 µM)	256 (≈ 589 µM)	256 (≈ 589 µM)	256 (≈ 589 µM)	256 (≈ 589 µM)	256 (≈ 589 µM)	15.3 (≈ 35.2 µM)	256 (≈ 589 µM)	256 (≈ 589 µM)
Cc1ccc(S(=O)(=O)NC(=O)Nc2ccccc2C(=O)/C=C/c2ccc(N(C)C)cc2)cc1	128 (≈ 276 µM)	256 (≈ 552 µM)	64 (≈ 138 µM)	64 (≈ 138 µM)	64 (≈ 138 µM)	256 (≈ 552 µM)	256 (≈ 552 µM)	128 (≈ 276 µM)	64 (≈ 138 µM)	64 (≈ 138 µM)	38.1 (≈ 82.2 µM)	128 (≈ 276 µM)	128 (≈ 276 µM)
COc1cccc(/C=C/C(=O)c2ccccc2NC(=O)NS(=O)(=O)c2ccc(C)cc2)c1	128 (≈ 284 µM)	128 (≈ 284 µM)	128 (≈ 284 µM)	128 (≈ 284 µM)	128 (≈ 284 µM)	128 (≈ 284 µM)	128 (≈ 284 µM)	128 (≈ 284 µM)	128 (≈ 284 µM)	128 (≈ 284 µM)	23.2 (≈ 51.4 µM)	128 (≈ 284 µM)	128 (≈ 284 µM)
COc1ccc(/C=C/C(=O)c2ccccc2NC(=O)NS(=O)(=O)c2ccc(C)cc2)cc1	128 (≈ 284 µM)	128 (≈ 284 µM)	128 (≈ 284 µM)	64 (≈ 142 µM)	64 (≈ 142 µM)	128 (≈ 284 µM)	128 (≈ 284 µM)	128 (≈ 284 µM)	128 (≈ 284 µM)	128 (≈ 284 µM)	28.1 (≈ 62.4 µM)	128 (≈ 284 µM)	128 (≈ 284 µM)
COc1ccc(/C=C/C(=O)c2ccccc2NC(=O)NS(=O)(=O)c2ccc(C)cc2)cc1OC	128 (≈ 266 µM)	128 (≈ 266 µM)	64 (≈ 133 µM)	32 (≈ 66.6 µM)	32 (≈ 66.6 µM)	128 (≈ 266 µM)	128 (≈ 266 µM)	128 (≈ 266 µM)	64 (≈ 133 µM)	64 (≈ 133 µM)	12.9 (≈ 26.8 µM)	128 (≈ 266 µM)	128 (≈ 266 µM)
COc1ccc(/C=C/C(=O)c2ccccc2NC(=O)NS(=O)(=O)c2ccc(C)cc2)c(OC)c1	128 (≈ 266 µM)	128 (≈ 266 µM)	32 (≈ 66.6 µM)	32 (≈ 66.6 µM)	32 (≈ 66.6 µM)	128 (≈ 266 µM)	128 (≈ 266 µM)	128 (≈ 266 µM)	32 (≈ 66.6 µM)	32 (≈ 66.6 µM)	16 (≈ 33.4 µM)	128 (≈ 266 µM)	128 (≈ 266 µM)
Cc1ccc(S(=O)(=O)NC(=O)Nc2ccccc2C(=O)/C=C/c2ccccc2O)cc1	256 (≈ 586 µM)	256 (≈ 586 µM)	256 (≈ 586 µM)	512 (≈ 1170 µM)	512 (≈ 1170 µM)	256 (≈ 586 µM)	256 (≈ 586 µM)	256 (≈ 586 µM)	512 (≈ 1170 µM)	512 (≈ 1170 µM)	32.3 (≈ 74.1 µM)	256 (≈ 586 µM)	256 (≈ 586 µM)
Cc1ccc(S(=O)(=O)NC(=O)Nc2ccccc2C(=O)/C=C/c2cccc(O)c2)cc1	512 (≈ 1170 µM)	512 (≈ 1170 µM)	512 (≈ 1170 µM)	512 (≈ 1170 µM)	512 (≈ 1170 µM)	512 (≈ 1170 µM)	512 (≈ 1170 µM)	512 (≈ 1170 µM)	512 (≈ 1170 µM)	512 (≈ 1170 µM)	39.3 (≈ 89.9 µM)	512 (≈ 1170 µM)	512 (≈ 1170 µM)
Cc1ccc(S(=O)(=O)NC(=O)Nc2ccccc2C(=O)/C=C/c2ccc(O)cc2)cc1	128 (≈ 293 µM)	128 (≈ 293 µM)	256 (≈ 586 µM)	256 (≈ 586 µM)	256 (≈ 586 µM)	128 (≈ 293 µM)	128 (≈ 293 µM)	128 (≈ 293 µM)	128 (≈ 293 µM)	128 (≈ 293 µM)	24.3 (≈ 55.7 µM)	128 (≈ 293 µM)	128 (≈ 293 µM)
CCOc1cc(/C=C/C(=O)c2ccccc2NC(=O)NS(=O)(=O)c2ccc(C)cc2)ccc1O	512 (≈ 1070 µM)	512 (≈ 1070 µM)	128 (≈ 266 µM)	128 (≈ 266 µM)	128 (≈ 266 µM)	512 (≈ 1070 µM)	512 (≈ 1070 µM)	512 (≈ 1070 µM)	64 (≈ 133 µM)	64 (≈ 133 µM)	19.2 (≈ 40 µM)	512 (≈ 1070 µM)	512 (≈ 1070 µM)
